Series [1] addresses T1, Muscarinic acetylcholine receptor M1 (Homo sapiens) (UniProt P11229).
T1 sequence (whole entry): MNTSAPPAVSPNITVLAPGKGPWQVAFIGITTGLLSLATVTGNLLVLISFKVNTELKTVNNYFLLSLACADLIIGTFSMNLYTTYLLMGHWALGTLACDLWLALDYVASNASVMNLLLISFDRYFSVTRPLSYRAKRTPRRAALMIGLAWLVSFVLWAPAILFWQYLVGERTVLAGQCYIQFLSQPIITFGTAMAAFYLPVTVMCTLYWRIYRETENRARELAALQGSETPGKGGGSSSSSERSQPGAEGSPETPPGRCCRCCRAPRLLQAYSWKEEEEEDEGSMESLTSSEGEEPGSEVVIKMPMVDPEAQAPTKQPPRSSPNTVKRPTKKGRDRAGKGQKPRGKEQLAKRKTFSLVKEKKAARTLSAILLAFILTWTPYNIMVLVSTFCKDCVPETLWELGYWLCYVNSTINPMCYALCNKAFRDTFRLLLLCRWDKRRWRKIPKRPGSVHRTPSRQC
Briefly: Positive allosteric modulation of human muscarinic M1 receptor expressed CHO cells assessed as intrinsic potency of acetylcholine-induced calcium mobilization by FLIPR assay. In kind it is functional, cell-based. Summed up:
(§1)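 Human M1 receptor expressed in CHO cells, with calcium mobilization read by FLIPR. Inflection point (IP, nM) and % max response are taken as the numerical average of at least two experiments. Interassay variability was ±30% for IP unless noted otherwise.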

The target of series [2] is T1, Muscarinic acetylcholine receptor M1 (Homo sapiens). Briefly: Positive allosteric modulation of human muscarinic M1 receptor expressed CHO cells assessed as intrinsic potency of acetylcholine-induced calcium mobilization by FLIPR assay relative to control. Type of series: functional, cell-based. Summed up:
as §1
For orientation: A change in cytosolic calcium serves as a functional read-out for many receptors and channels.

Series [3] in a line: Ratio of drug level in brain to plasma in Sprague-Dawley rat at 10 mg/kg, po. Type of series: ADME, organism-based. The arrangement: dose 10 mg/kg, route oral. The note with it: read-out: BPR.
The target of series [4] is Multidrug resistance protein 1a (Rattus norvegicus, UniProt Q6PSM0). Briefly: Activity at rat MDR1a assessed as ratio of permeability from basolateral to apical side over permeability from apical to basolateral side by cell based assay.
Series [5] concerns the target ATP-dependent translocase ABCB1 (Homo sapiens, UniProt P08183). Briefly: Activity at human MDR1 assessed as ratio of permeability from basolateral to apical side over permeability from apical to basolateral side by cell based assay.
A further series relates to Plasma. Briefly: Plasma concentration in Sprague-Dawley rat at 10 mg/kg, po. Note: time not given here. The note with it: in vivo. Type of series: ADME, organism-based. Details: dose 10 mg/kg, route oral.
Series [6] in a line: Apparent permeability of the compound. Type of series: physicochemical. The note with it: not told.
Series [7] can be described thus: Ratio of drug level in cerebrospinal fluid in Sprague-Dawley rat at 10 mg/kg, po to unbound fraction in rat plasma. Type of series: ADME, organism-based, CSF/Plasma. Details: dose 10 mg/kg, route oral. The note with it: in vivo.
The test system of the next series is Brain. Briefly: Drug level in Sprague-Dawley rat brain at 10 mg/kg, po. Note: time not given here. In kind it is ADME, organism-based. The arrangement: dose 10 mg/kg, route oral. The conditions noted are these: in vivo, read-out: Drug uptake.
The nature of series [8]: Plasma protein binding in rat plasma. The note with it: read-out: PPB (converted). In kind it is ADME, cell-free.
Another series relates to Cerebrospinal fluid. Briefly: Drug level in Sprague-Dawley rat cerebrospinal fluid at 10 mg/kg, po. Note: time not given here. Type of series: ADME, organism-based. Details: dose 10 mg/kg, route oral. The note with it: in vivo, read-out: Drug uptake.
For series [9], the target named is T1, Muscarinic acetylcholine receptor M1 (Homo sapiens). Briefly: Positive allosteric modulation of human muscarinic M1 receptor expressed CHO cells assessed as intrinsic potency of acetylcholine-induced calcium mobilization by FLIPR assay relative to acetylcholine. Type of series: functional, cell-based. Summed up: as §1

Sequence of Multidrug resistance protein 1a (Q6PSM0 whole entry): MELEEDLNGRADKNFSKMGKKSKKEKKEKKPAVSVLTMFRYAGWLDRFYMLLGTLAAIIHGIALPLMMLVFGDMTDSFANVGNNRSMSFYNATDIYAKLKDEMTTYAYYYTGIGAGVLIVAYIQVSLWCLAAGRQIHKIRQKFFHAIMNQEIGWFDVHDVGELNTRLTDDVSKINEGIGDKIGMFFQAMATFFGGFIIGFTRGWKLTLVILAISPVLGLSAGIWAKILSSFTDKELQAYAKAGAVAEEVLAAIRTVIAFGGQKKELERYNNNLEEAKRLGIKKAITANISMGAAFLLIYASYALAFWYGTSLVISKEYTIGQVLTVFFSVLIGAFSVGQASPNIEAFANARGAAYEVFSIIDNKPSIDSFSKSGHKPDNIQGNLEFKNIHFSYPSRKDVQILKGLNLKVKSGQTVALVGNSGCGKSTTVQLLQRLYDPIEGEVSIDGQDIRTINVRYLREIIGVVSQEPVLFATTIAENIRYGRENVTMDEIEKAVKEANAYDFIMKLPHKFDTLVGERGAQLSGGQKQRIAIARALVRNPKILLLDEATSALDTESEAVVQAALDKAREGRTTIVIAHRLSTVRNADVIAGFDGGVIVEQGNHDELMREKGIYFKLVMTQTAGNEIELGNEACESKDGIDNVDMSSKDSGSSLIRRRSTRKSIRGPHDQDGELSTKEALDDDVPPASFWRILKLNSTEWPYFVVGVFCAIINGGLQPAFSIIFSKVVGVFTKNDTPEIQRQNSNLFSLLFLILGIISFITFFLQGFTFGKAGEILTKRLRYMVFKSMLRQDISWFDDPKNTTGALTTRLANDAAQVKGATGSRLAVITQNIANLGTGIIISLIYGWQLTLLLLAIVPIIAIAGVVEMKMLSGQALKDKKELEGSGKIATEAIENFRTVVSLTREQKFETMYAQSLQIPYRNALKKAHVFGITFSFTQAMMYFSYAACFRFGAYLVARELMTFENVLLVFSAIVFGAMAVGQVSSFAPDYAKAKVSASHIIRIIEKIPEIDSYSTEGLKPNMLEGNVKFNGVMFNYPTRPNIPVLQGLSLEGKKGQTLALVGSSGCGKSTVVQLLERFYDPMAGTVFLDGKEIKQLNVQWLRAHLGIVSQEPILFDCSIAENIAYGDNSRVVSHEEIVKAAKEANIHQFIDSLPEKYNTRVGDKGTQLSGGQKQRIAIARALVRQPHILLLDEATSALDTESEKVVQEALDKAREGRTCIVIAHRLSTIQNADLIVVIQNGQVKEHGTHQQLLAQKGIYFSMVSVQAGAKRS
Sequence of ATP-dependent translocase ABCB1 (P08183 whole entry): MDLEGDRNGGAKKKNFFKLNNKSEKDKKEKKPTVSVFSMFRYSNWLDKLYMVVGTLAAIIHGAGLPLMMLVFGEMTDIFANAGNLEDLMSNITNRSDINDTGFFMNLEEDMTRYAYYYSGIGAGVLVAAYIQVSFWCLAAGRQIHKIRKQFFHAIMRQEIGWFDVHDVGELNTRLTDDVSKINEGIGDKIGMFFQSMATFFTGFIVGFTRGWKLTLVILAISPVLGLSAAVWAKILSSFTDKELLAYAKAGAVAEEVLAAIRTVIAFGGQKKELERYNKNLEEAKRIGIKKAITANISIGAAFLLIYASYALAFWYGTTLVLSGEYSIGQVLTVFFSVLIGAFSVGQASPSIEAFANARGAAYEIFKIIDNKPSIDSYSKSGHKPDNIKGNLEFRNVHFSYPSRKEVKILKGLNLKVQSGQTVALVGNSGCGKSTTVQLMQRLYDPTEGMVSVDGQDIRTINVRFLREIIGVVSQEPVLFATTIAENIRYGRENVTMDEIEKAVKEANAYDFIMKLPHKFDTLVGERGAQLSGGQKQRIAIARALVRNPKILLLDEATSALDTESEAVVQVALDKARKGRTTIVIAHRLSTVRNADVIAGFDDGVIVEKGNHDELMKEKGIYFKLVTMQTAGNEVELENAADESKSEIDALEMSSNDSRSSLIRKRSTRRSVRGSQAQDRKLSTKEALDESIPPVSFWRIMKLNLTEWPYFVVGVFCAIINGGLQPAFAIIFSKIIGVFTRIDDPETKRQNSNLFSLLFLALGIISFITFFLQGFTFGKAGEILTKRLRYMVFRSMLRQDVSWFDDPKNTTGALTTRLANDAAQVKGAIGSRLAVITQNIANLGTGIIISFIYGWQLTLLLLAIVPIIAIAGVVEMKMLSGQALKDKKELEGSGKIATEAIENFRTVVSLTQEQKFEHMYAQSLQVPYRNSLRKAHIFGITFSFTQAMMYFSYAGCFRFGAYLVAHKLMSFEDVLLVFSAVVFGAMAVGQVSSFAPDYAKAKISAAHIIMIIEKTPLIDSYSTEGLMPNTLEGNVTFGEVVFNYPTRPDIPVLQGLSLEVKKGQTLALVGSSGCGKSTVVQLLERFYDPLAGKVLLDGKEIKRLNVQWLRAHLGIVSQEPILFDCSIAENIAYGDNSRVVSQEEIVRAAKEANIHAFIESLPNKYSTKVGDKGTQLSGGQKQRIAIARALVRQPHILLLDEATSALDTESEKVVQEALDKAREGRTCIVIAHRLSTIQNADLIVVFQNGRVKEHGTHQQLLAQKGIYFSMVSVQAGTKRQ

Turning to `COc1c(C(=O)N[C@H]2CCCC[C@@H]2O)cc(CN2CCN(c3cnn(C)c3)CC2)c2ccccc12`, the Activity in series [1] was 3900 nM. Moreover, the %max in series [2] was determined as 83%.

With `O=C(N[C@H]1CCCC[C@@H]1O)c1cc(Cc2ccc(Cl)nc2)c2ccccc2c1O`, in series [1], the Activity is 9100 nM. The %max in [2] stood at 35%.

By Papp is commonly meant a coefficient for how fast a substance crosses the barrier. Regarding `COc1c(C(=O)N[C@H]2CCCC[C@@H]2O)cc(Cc2ccc(C)nc2)c2ccccc12`, the Kp in [3] was 0.21. Besides, the Ratio in [4] is recorded as 2.1; in series [5], 1.6; in [7], 0.9. Also, in [1], the Activity came to 121 nM. The concentration was 6.02 µM in the series on Plasma, 1200 nM in the series with Brain and 91 nM with Cerebrospinal fluid. Also, the Papp in [6] stood at 35 ×10⁻⁶ cm/s. In series [8], the fraction unbound is 0.016. For the same compound, in series [2], the %max was found to be 93%. Also, the fold change (FC) in series [9] was 100.

Consider `COc1ccc(Cc2cc(C(=O)O)c(OC)c3ccccc23)cc1`, for which the Activity in [1] came to 3330 nM.

For the compound `COc1c(C(=O)N[C@H]2CCCC[C@@H]2O)cc(Cc2ccc(Cl)nc2)c2ccccc12`, the Kp in [3] stood at 0.22. The Ratio in series [4] is given as 1.9; in series [5], 1.3; in series [7], below 0.1. The Activity in [1] stood at 260 nM. Moreover, the values for the concentration with Plasma, in the series with Brain and with Cerebrospinal fluid were 2.06 µM, 420 nM and 5 nM, respectively. Moreover, the Papp in [6] came out at 32 ×10⁻⁶ cm/s. Moreover, the fraction unbound in [8] is 0.1. In series [2], the %max is 74%.

Turning to `N#CC1(c2ccccn2)CCN(Cc2cc(C(=O)N[C@H]3CCCC[C@@H]3O)c(=O)n3ccccc23)CC1`, the Ratio is given as 21.1 in [4] and 11.1 in series [5]. The Papp in [6] stood at 29 ×10⁻⁶ cm/s.

On to `C=CCOc1c(C(=O)N[C@H]2CCCC[C@@H]2O)cc(Cc2ccc(Cl)nc2)c2ccccc12`, for which, in [1], the Activity is 1100 nM. In addition, the %max in [2] came to 68%.

Turning to `COc1c(C(=O)O)cc(CN2CCC(C#N)(c3ccccn3)CC2)c2ccccc12`, the Activity in series [1] was 5400 nM.

For `CCc1ccc(Cc2cc(C(=O)N[C@H]3CCCC[C@@H]3O)c(OC)c3ccccc23)cn1`, the Activity in series [1] was determined as 190 nM. The %max in [2] is 73%.

As for `COc1c(C(=O)N[C@H]2CCCC[C@@H]2O)cc(Cc2ccc(SC)nc2)c2ccccc12`, the Activity in [1] is 170 nM. Besides, the %max in series [2] worked out at 76%.

On to `CC(=O)Oc1c(C(=O)N[C@H]2CCCC[C@@H]2O)cc(Cc2ccc(Cl)nc2)c2ccccc12`, for which the Activity in series [1] was above 10000 nM. Also, the %max in series [2] stood at 18%.

In the case of `COc1c(C(=O)N[C@H]2CCCC[C@@H]2O)cc(Cc2ccc(-c3cccnc3)nc2)c2ccccc12`, in series [3], the Kp came to 0.2. Further, the Ratio was determined as 1.5 in series [4], 0.9 in [5] and 0.38 in series [7]. In addition, in series [1], the Activity is 24 nM. Besides, the figures for the concentration in the series on Plasma, in the series on Brain and in the series on Cerebrospinal fluid were 4.9 µM, 860 nM and 11 nM, respectively. Also, the Papp in series [6] is 28 ×10⁻⁶ cm/s. In series [8], the fraction unbound is 0.006. In addition, the %max in [2] came to 73%. Besides, the fold change (FC) in [9] stood at 10.

As for `C=Cc1ccc(Cc2cc(C(=O)N[C@H]3CCCC[C@@H]3O)c(OC)c3ccccc23)cn1`, in [1], the Activity worked out at 74 nM. In series [2], the %max is 88%.

With `COc1ccc(Cc2cc(C(=O)N[C@H]3CCCC[C@@H]3O)c(OC)c3ccccc23)cn1`, the Activity in [1] amounted to 140 nM. Besides, in series [2], the %max was 85%.

On to `CCOc1c(C(=O)N[C@H]2CCCC[C@@H]2O)cc(Cc2ccc(Cl)nc2)c2ccccc12`, for which the Activity in series [1] came to 980 nM. Also, the %max in series [2] worked out at 37%.

Regarding `CCc1c(C(=O)N[C@H]2CCCC[C@@H]2O)cc(Cc2ccc(Cl)nc2)c2ccccc12`, in series [1], the Activity stood at 7400 nM. In series [2], the %max was found to be 47%.

Turning to `COc1c(C(=O)N[C@H]2CCCC[C@@H]2O)cc(Cc2ccc(-c3cnn(C)c3)nc2)c2ccccc12`, the Kp in [3] was 0.06. Further, the results for the Ratio in series [4] and in series [5] were 1.4 and 1.1, respectively. Moreover, the Activity in series [1] worked out at 17 nM. Moreover, the values for the concentration with Plasma and in the series on Brain were 29 µM and 1600 nM, respectively. In addition, the Papp in [6] came to 27 ×10⁻⁶ cm/s. Further, in series [8], the fraction unbound is 0.001. Moreover, the %max in [2] came out at 77%.

As for `COc1c(C(=O)N[C@H]2CCCC[C@@H]2O)cc(CN2CCN(c3cc4ccccc4cn3)CC2)c2ccccc12`, the Activity in [1] was 4000 nM. Also, in series [2], the %max came out at 57%.

As to `COc1c(C(=O)N[C@H]2CCCC[C@@H]2O)cc(CN2CCC(C#N)(c3ccccn3)CC2)c2ccccc12`, the Ratio in series [4] is on record as 2.3; in series [5] it was 1.7. In addition, the Activity in [1] is 303 nM. For the same compound, in [6], the Papp was 31 ×10⁻⁶ cm/s. Further, the %max in series [2] stood at 62%.

In the case of `COc1c(C(=O)N[C@H]2CCCC[C@@H]2O)cc(Cc2ccc(-n3cccn3)nc2)c2ccccc12`, the Kp in series [3] stood at 0.17. For the same compound, the results for the Ratio in series [4], in series [5] and in series [7] were 3.2, 1.7 and 0.34, respectively. In addition, the Activity in series [1] turned out to be 87 nM. For the same compound, the results for the concentration with Plasma, with Brain and with Cerebrospinal fluid were 2.1 µM, 370 nM and 8.7 nM, respectively. In addition, the Papp in [6] amounted to 31 ×10⁻⁶ cm/s. The fraction unbound in series [8] is 0.014. Also, in series [2], the %max was 83%.

The values above are taken from ChEMBL document CHEMBL3124934, “Identification of a methoxynaphthalene scaffold as a core replacement in quinolizidinone amide M(1) positive allosteric modulators” (Bioorg Med Chem Lett, 2014).
